In brackets after ≈: the same amount, converted by molar mass. Activity calls are given as the source filed them. The rule behind the calls is not given here.
Experiments:
Candida albicans [1] = assay: Antifungal activity against Candida albicans MTCC 227 at 20 ug/ml after 48 hrs by cup plate method; type: functional, organism-based
Summary of the method: (§1)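 Agar well (cup plate) diffusion on potato dextrose agar 39 g/L. Compounds dissolved in DMSO and loaded into 6 mm wells. Incubated at 28 ± 2 °C for 48 h. Inhibition zone diameter measured to the nearest millimetre, three replicates per treatment. DMSO solvent as negative control, amphotericin B as positive control.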

Aspergillus sp. [2] = assay: Antifungal activity against Aspergillus sp. at 20 ug/ml after 48 hrs by cup plate method; type: functional, organism-based
Summary of the method: (§2)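 Agar well (cup plate) diffusion on potato dextrose agar 39 g/L, with compounds dissolved in DMSO. Plates were incubated at 28 ± 2 °C for 48 h and inhibition zones measured to the nearest mm. Three replicates per treatment. Amphotericin B positive control; solvent control included.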

Aspergillus niger [3] = assay: Antifungal activity against Aspergillus niger at 20 ug/ml after 48 hrs by cup plate method; type: functional, organism-based; summary of the method: as §2
Klebsiella pneumoniae [4] = assay: Antibacterial activity against Klebsiella pneumoniae at 50 ug/ml after 18 hrs by cup plate method; type: functional; details: read-out: DIZ
Summary of the method: (§3)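 Agar well diffusion on Mueller-Hinton agar. Inoculum was adjusted to a 0.5 McFarland standard (about […] × 10⁸ CFU/mL) and swabbed over the plate three times, rotating about 60° each time, then the rim was swabbed. Compounds in DMSO went into duplicate 6 mm wells. Plates were incubated at 37 °C for 18 h and inhibition zone diameter read to the nearest mm. DMSO negative control; streptomycin and ciprofloxacin positive controls.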

Pseudomonas aeruginosa [5] = assay: Antibacterial activity against Pseudomonas aeruginosa at 10 ug/ml after 18 hrs by cup plate method; type: functional; summary of the method: as §3
Bacillus subtilis [6] = assay: Antibacterial activity against Bacillus subtilis at 100 ug/ml after 18 hrs by cup plate method; type: functional; details: read-out: DIZ; summary of the method: as §3
Escherichia coli [7] = assay: Antibacterial activity against Escherichia coli at 50 ug/ml after 18 hrs by cup plate method; type: functional; details: read-out: DIZ; summary of the method: as §3
Candida albicans [8] = assay: Antifungal activity against Candida albicans MTCC 227 at 50 ug/ml after 48 hrs by cup plate method; type: functional; summary of the method: as §1
Bacillus subtilis [9] = assay: Antibacterial activity against Bacillus subtilis at 75 ug/ml after 18 hrs by cup plate method; type: functional; details: read-out: DIZ; summary of the method: as §3
Staphylococcus aureus [10] = assay: Antibacterial activity against Staphylococcus aureus at 10 ug/ml after 18 hrs by cup plate method; type: functional; details: read-out: DIZ; summary of the method: as §3
Candida albicans [11] = assay: Antifungal activity against Candida albicans MTCC 227 at 25 ug/ml after 48 hrs by cup plate method; type: functional; summary of the method: as §1
[12] = test system: Staphylococcus epidermidis; assay: Antibacterial activity against Staphylococcus epidermidis at 100 ug/ml after 18 hrs by cup plate method; type: functional; details: read-out: DIZ; summary of the method: as §3
Pseudomonas aeruginosa [13] = assay: Antibacterial activity against Pseudomonas aeruginosa at 25 ug/ml after 18 hrs by cup plate method; type: functional; details: read-out: DIZ; summary of the method: as §3
Escherichia coli [14] = assay: Antibacterial activity against Escherichia coli at 75 ug/ml after 18 hrs by cup plate method; type: functional; details: read-out: DIZ; summary of the method: as §3
Staphylococcus aureus [15] = assay: Antibacterial activity against Staphylococcus aureus at 25 ug/ml after 18 hrs by cup plate method; type: functional; details: read-out: DIZ; summary of the method: as §3
Aspergillus sp. [16] = assay: Antifungal activity against Aspergillus sp. at 75 ug/ml after 48 hrs by cup plate method; type: functional; summary of the method: as §2
Candida albicans [17] = assay: Antifungal activity against Candida albicans MTCC 227 at 75 ug/ml after 48 hrs by cup plate method; type: functional; summary of the method: as §1
Aspergillus niger [18] = assay: Antifungal activity against Aspergillus niger at 50 ug/ml after 48 hrs by cup plate method; type: functional, organism-based; summary of the method: as §2
Bacillus subtilis [19] = assay: Antibacterial activity against Bacillus subtilis at 25 ug/ml after 18 hrs by cup plate method; type: functional; details: read-out: DIZ; summary of the method: as §3
Staphylococcus aureus [20] = assay: Antibacterial activity against Staphylococcus aureus at 75 ug/ml after 18 hrs by cup plate method; type: functional; details: read-out: DIZ; summary of the method: as §3
Escherichia coli [21] = assay: Antibacterial activity against Escherichia coli at 100 ug/ml after 18 hrs by cup plate method; type: functional; details: read-out: DIZ; summary of the method: as §3
[22] = test system: Staphylococcus epidermidis; assay: Antibacterial activity against Staphylococcus epidermidis at 75 ug/ml after 18 hrs by cup plate method; type: functional; details: read-out: DIZ; summary of the method: as §3
Klebsiella pneumoniae [23] = assay: Antibacterial activity against Klebsiella pneumoniae at 10 ug/ml after 18 hrs by cup plate method; type: functional; details: read-out: DIZ; summary of the method: as §3
[24] = test system: Mycobacterium tuberculosis; assay: Antimycobacterial activity against Mycobacterium tuberculosis H37Rv after 3 to 4 weeks by broth microdilution assay; type: functional
Summary of the method: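 MIC by broth microdilution on compounds active in a single-concentration primary screen. Plates incubated 3–4 weeks at 37 °C in a CO₂ incubator. Wells read visually for absence of growth turbidity.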

[25] = test system: Staphylococcus epidermidis; assay: Antibacterial activity against Staphylococcus epidermidis at 25 ug/ml after 18 hrs by cup plate method; type: functional; details: read-out: DIZ; summary of the method: as §3
Klebsiella pneumoniae [26] = assay: Antibacterial activity against Klebsiella pneumoniae at 25 ug/ml after 18 hrs by cup plate method; type: functional; details: read-out: DIZ; summary of the method: as §3
Klebsiella pneumoniae [27] = assay: Antibacterial activity against Klebsiella pneumoniae at 75 ug/ml after 18 hrs by cup plate method; type: functional; details: read-out: DIZ; summary of the method: as §3
Bacillus subtilis [28] = assay: Antibacterial activity against Bacillus subtilis at 10 ug/ml after 18 hrs by cup plate method; type: functional; summary of the method: as §3
Pseudomonas aeruginosa [29] = assay: Antibacterial activity against Pseudomonas aeruginosa at 75 ug/ml after 18 hrs by cup plate method; type: functional; details: read-out: DIZ; summary of the method: as §3
Aspergillus sp. [30] = assay: Antifungal activity against Aspergillus sp. at 25 ug/ml after 48 hrs by cup plate method; type: functional; summary of the method: as §2
Escherichia coli [31] = assay: Antibacterial activity against Escherichia coli at 10 ug/ml after 18 hrs by cup plate method; type: functional; details: read-out: DIZ; summary of the method: as §3
Pseudomonas aeruginosa [32] = assay: Antibacterial activity against Pseudomonas aeruginosa at 100 ug/ml after 18 hrs by cup plate method; type: functional; details: read-out: DIZ; summary of the method: as §3
[33] = test system: Staphylococcus epidermidis; assay: Antibacterial activity against Staphylococcus epidermidis at 10 ug/ml after 18 hrs by cup plate method; type: functional; details: read-out: DIZ; summary of the method: as §3
Aspergillus niger [34] = assay: Antifungal activity against Aspergillus niger at 25 ug/ml after 48 hrs by cup plate method; type: functional, organism-based; summary of the method: as §2
Candida albicans [35] = assay: Antifungal activity against Candida albicans MTCC 227 at 100 ug/ml after 48 hrs by cup plate method; type: functional; details: MTCC 227, 48 h, read-out: IZ; summary of the method: as §2
Bacillus subtilis [36] = assay: Antibacterial activity against Bacillus subtilis at 50 ug/ml after 18 hrs by cup plate method; type: functional; details: read-out: DIZ; summary of the method: as §3
Klebsiella pneumoniae [37] = assay: Antibacterial activity against Klebsiella pneumoniae at 100 ug/ml after 18 hrs by cup plate method; type: functional; details: read-out: DIZ; summary of the method: as §3
Staphylococcus aureus [38] = assay: Antibacterial activity against Staphylococcus aureus at 100 ug/ml after 18 hrs by cup plate method; type: functional; details: read-out: DIZ; summary of the method: as §3
[39] = test system: Staphylococcus epidermidis; assay: Antibacterial activity against Staphylococcus epidermidis at 50 ug/ml after 18 hrs by cup plate method; type: functional; details: read-out: DIZ; summary of the method: as §3
Aspergillus sp. [40] = assay: Antifungal activity against Aspergillus sp. at 50 ug/ml after 48 hrs by cup plate method; type: functional; summary of the method: as §2
Escherichia coli [41] = assay: Antibacterial activity against Escherichia coli at 25 ug/ml after 18 hrs by cup plate method; type: functional; details: read-out: DIZ; summary of the method: as §3
Aspergillus niger [42] = assay: Antifungal activity against Aspergillus niger at 100 ug/ml after 48 hrs by cup plate method; type: functional; summary of the method: as §2
Staphylococcus aureus [43] = assay: Antibacterial activity against Staphylococcus aureus at 50 ug/ml after 18 hrs by cup plate method; type: functional; details: read-out: DIZ; summary of the method: as §3
Aspergillus niger [44] = assay: Antifungal activity against Aspergillus niger at 75 ug/ml after 48 hrs by cup plate method; type: functional; summary of the method: as §2
Pseudomonas aeruginosa [45] = assay: Antibacterial activity against Pseudomonas aeruginosa at 50 ug/ml after 18 hrs by cup plate method; type: functional; details: read-out: DIZ; summary of the method: as §3
Aspergillus sp. [46] = assay: Antifungal activity against Aspergillus sp. at 100 ug/ml after 48 hrs by cup plate method; type: functional; summary of the method: as §2

Compound: NYSTATIN
- inhibition zone (IZ) (Candida albicans [1]): inactive
- inhibition zone (IZ) (Aspergillus sp. [2]): 16 mm
- inhibition zone (IZ) (Aspergillus niger [3]): 26 mm

Compound: CCN1C(N2CCN(Cc3ccc([N+](=O)[O-])o3)CC2)=NS(=O)(=O)c2ccccc21
- zone of inhibition at 50 µg/mL (Klebsiella pneumoniae [4]): 11 mm
- diameter of the inhibition zone (DIZ) (Pseudomonas aeruginosa [5]): inactive
- zone of inhibition at 100 µg/mL (Bacillus subtilis [6]): 23 mm
- zone of inhibition at 50 µg/mL (Escherichia coli [7]): 16 mm
- inhibition zone (IZ) (Candida albicans [8]): inactive
- zone of inhibition at 75 µg/mL (Bacillus subtilis [9]): 19 mm
- zone of inhibition at 10 µg/mL (Staphylococcus aureus [10]): 13 mm
- inhibition zone (IZ) (Candida albicans [11]): inactive
- zone of inhibition at 100 µg/mL [12]: 24 mm
- zone of inhibition at 25 µg/mL (Pseudomonas aeruginosa [13]): 16 mm
- zone of inhibition at 75 µg/mL (Escherichia coli [14]): 29 mm
- zone of inhibition at 25 µg/mL (Staphylococcus aureus [15]): 16 mm
- inhibition zone (IZ) (Aspergillus sp. [16]): inactive
- inhibition zone (IZ) (Candida albicans [17]): inactive
- inhibition zone (IZ) (Aspergillus niger [18]): inactive
- zone of inhibition at 25 µg/mL (Bacillus subtilis [19]): 11 mm
- zone of inhibition at 75 µg/mL (Staphylococcus aureus [20]): 21 mm
- zone of inhibition at 100 µg/mL (Escherichia coli [21]): 30 mm
- zone of inhibition at 75 µg/mL [22]: 15 mm
- zone of inhibition at 10 µg/mL (Klebsiella pneumoniae [23]): 10 mm
- MIC [24]: 2.81 µg/mL (≈ 6.7 µM)
- zone of inhibition at 25 µg/mL [25]: 12 mm
- zone of inhibition at 25 µg/mL (Klebsiella pneumoniae [26]): 15 mm
- zone of inhibition at 75 µg/mL (Klebsiella pneumoniae [27]): 20 mm
- diameter of the inhibition zone (DIZ) (Bacillus subtilis [28]): inactive
- zone of inhibition at 75 µg/mL (Pseudomonas aeruginosa [29]): 22 mm
- inhibition zone (IZ) (Aspergillus sp. [30]): inactive
- zone of inhibition at 10 µg/mL (Escherichia coli [31]): 12 mm
- zone of inhibition at 100 µg/mL (Pseudomonas aeruginosa [32]): 16 mm
- zone of inhibition at 10 µg/mL [33]: 9 mm
- inhibition zone (IZ) (Aspergillus niger [34]): inactive
- zone of inhibition at 100 µg/mL (Candida albicans [35]): 10 mm
- zone of inhibition at 50 µg/mL (Bacillus subtilis [36]): 17 mm
- zone of inhibition at 100 µg/mL (Klebsiella pneumoniae [37]): 19 mm
- zone of inhibition at 100 µg/mL (Staphylococcus aureus [38]): 10 mm
- zone of inhibition at 50 µg/mL [39]: 12 mm
- inhibition zone (IZ) (Aspergillus sp. [40]): inactive
- zone of inhibition at 25 µg/mL (Escherichia coli [41]): 20 mm
- inhibition zone (IZ) (Aspergillus niger [42]): inactive
- zone of inhibition at 50 µg/mL (Staphylococcus aureus [43]): 16 mm
- inhibition zone (IZ) (Aspergillus niger [44]): inactive
- zone of inhibition at 50 µg/mL (Pseudomonas aeruginosa [45]): 10 mm
- inhibition zone (IZ) (Aspergillus sp. [46]): inactive
